Test results: ChEMBL document CHEMBL1125882, “The agonist pharmacophore of the benzodiazepine receptor. Synthesis of a selective anticonvulsant/anxiolytic” (J Med Chem, 1991)

Legend:
Mus musculus [1] = assay: Number of mice impaired to that of number of mice tested at 20 mg/kg; 0/10; type: functional
Mus musculus [2] = assay: Effects on Diazepam-Induced Myorelaxation in mice was determined at 10 mg/kg; type: functional
Mus musculus [3] = assay: Tested for inhibition of pentylenetetrazole (PTZ = 80 mg/kg (ip)) induced seizures in mice at a dose of 0.5-40 mg/kg i.p.; type: functional; settings: route intraperitoneal
Procedure, shortened: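 Mice pretreated ip with drug (0.5-40 mg/kg); 15 min later pentylenetetrazole 80 mg/kg ip. Tonic and/or clonic seizures were scored over the next 15 min. 5-14 mice per dose point; ED50 taken from the dose-response curve.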

Mus musculus [4] = assay: Number of mice impaired to that of number of mice tested at 10 mg/kg; 0/10; type: functional
Mus musculus [5] = assay: Effects on Diazepam-Induced Myorelaxation in mice was determined at 20 mg/kg; type: functional
[6] = target: GABA-A receptor; anion channel; assay: Effect on [3H]flunitrazepam binding to Benzodiazepine receptor; type: protein-complex assay, Rattus norvegicus
Mus musculus [7] = assay: Effects on Diazepam-Induced Myorelaxation in mice was determined when administered along with compound 1 at 10 mg/kg; type: functional
Mus musculus [8] = organism: Mus musculus; assay: Effects on Diazepam-Induced Myorelaxation in mice was determined; type: functional
Mus musculus [9] = assay: Effects on Diazepam-Induced Myorelaxation in mice was determined when administered along with compound 1 at 20 mg/kg; type: functional

Compound	Activity (Mus musculus [1])	Impaired (Mus musculus [2]) [%]	ED50 (Mus musculus [3]) [mg/kg]	Activity (Mus musculus [4])	Impaired (Mus musculus [5]) [%]	IC50 [6] [nM]	Impaired (Mus musculus [7]) [%]	Impaired (Mus musculus [8]) [%]	Impaired (Mus musculus [9]) [%]
CCCOc1ccc2[nH]c3cnc(C(=O)OCC)c(COC)c3c2c1	0	0	1.6	0	0	8	–	–	–
CN1C(=O)CN=C(c2ccccc2)c2cc(Cl)ccc21 [DIAZEPAM]	–	–	–	–	–	–	50	100	0
